ChEMBL document CHEMBL3259688, “Synthesis and structure-activity relationship studies of conformationally flexible tetrahydroisoquinolinyl triazole carboxamide and triazole substituted benzamide analogues as σ2 receptor ligands” (J Med Chem, 2014)
pEC50, pKi: −log10 of the molar value.

How the values were obtained:
[1] = Lipophilicity, log P of the compound; format: physicochemical; conditions: octanol/water
[2] = Displacement of [3H]DTG from sigma-2 receptor in human MCF7 cell membranes after 120 mins
[3] = biological target: Sigma non-opioid intracellular receptor 1 (Cavia porcellus, UniProt Q60492); assay: Displacement of (+)-[3H]pentazocine from sigma-1 receptor in guinea pig brain membrane homogenate after 90 mins by liquid scintillation counting analysis; format: cell membranes
Sequence of Sigma non-opioid intracellular receptor 1 (Cavia porcellus, UniProt Q60492) (Q60492 whole entry): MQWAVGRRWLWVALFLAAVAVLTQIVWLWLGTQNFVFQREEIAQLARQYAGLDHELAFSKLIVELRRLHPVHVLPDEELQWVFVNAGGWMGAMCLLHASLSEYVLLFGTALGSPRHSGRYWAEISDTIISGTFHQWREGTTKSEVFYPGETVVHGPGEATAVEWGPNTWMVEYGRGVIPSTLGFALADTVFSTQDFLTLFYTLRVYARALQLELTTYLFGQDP
Procedure, shortened: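 Nonspecific binding with cold haloperidol. Compounds from DMSO or ethanol, diluted in 50 mM Tris-HCl, 150 mM NaCl, 100 mM EDTA, pH 7.4. Stopped with ice-cold 10 mM Tris-HCl/150 mM NaCl pH 7.4, filtered on fiberglass, washed, scintillation counted.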

[4] = Displacement of [3H]DTG from sigma-2 receptor in rat liver membrane homogenate after 2 hrs by liquid scintillation counting analysis in presence of pentazocine; format: cell membranes
[5] = Selectivity ratio of Ki for sigma-1 receptor in guinea pig brain membrane homogenate to Ki for sigma-2 receptor in rat liver membrane homogenate; format: cell membranes
[6] = biological target: Sigma non-opioid intracellular receptor 1 (Homo sapiens, UniProt Q99720); assay: Binding affinity to sigma-1 receptor (unknown origin)
Sequence of Sigma non-opioid intracellular receptor 1 (Homo sapiens, UniProt Q99720) (Q99720 whole entry): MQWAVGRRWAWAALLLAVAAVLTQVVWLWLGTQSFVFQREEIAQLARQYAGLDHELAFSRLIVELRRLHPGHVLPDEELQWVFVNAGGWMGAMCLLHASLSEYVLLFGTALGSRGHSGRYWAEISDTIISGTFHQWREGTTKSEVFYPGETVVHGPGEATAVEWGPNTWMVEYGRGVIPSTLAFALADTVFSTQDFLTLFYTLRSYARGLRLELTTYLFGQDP

[7] = Binding affinity to sigma-2 receptor (unknown origin); parameters: species or system Homo sapiens
Homo sapiens = organism: Homo sapiens; assay: Selectivity ratio of Ki for sigma-1 receptor (unknown origin) to Ki for sigma-2 receptor (unknown origin)
[8] = Antagonist activity at sigma-2 receptor in mouse EMT6 cells assessed as inhibition of cell proliferation after 48 hrs by MTS assay; format: cell-based; conditions: EMT6, 48 h
Procedure, shortened: (§1)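 EMT-6 mouse breast cancer cells grown in DMEM with 10% FBS and penicillin/streptomycin at 37 °C, 5% CO2. Seeded at 5 × 10^3 cells/well 24 h before dosing; serial dilutions from DMSO stocks, final DMSO ≤1.0%. Exposure 24 or 48 h, then MTS reagent 1–2 h at 37 °C, absorbance 490 nm vs untreated cells. EC50 from dose–response curves; triplicate wells, mean ± SEM of three independent experiments.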

[9] = Antagonist activity at sigma-2 receptor in mouse EMT6 cells assessed as inhibition of cell proliferation after 24 hrs by MTS assay; format: cell-based; conditions: EMT6, 24 h; procedure, shortened: as §1
[10] = biological target: Sigma non-opioid intracellular receptor 1 (Mus musculus, UniProt O55242); assay: Displacement of 5-bromo-N-(4-(3,4-dihydro-6,7-dimethoxyisoquinolin-2(1H)-yl)butyl)-2,3-dimethoxybenzamide from sigma-1 receptor in mouse EMT6 cell membranes after 60 mins by Scatchard plot analysis
Sequence of Sigma non-opioid intracellular receptor 1 (Mus musculus, UniProt O55242) (O55242 whole entry): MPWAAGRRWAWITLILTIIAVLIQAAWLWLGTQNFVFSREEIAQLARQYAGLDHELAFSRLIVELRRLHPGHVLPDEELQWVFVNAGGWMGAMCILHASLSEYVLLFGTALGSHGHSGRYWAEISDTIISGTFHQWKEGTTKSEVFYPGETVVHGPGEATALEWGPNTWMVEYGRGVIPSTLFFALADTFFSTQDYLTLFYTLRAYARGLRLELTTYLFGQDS

[11] = Displacement of 5-bromo-N-(4-(3,4-dihydro-6,7-dimethoxyisoquinolin-2(1H)-yl)butyl)-2,3-dimethoxybenzamide from sigma-2 receptor in mouse EMT6 cell membranes after 60 mins by Scatchard plot analysis
EMT6 = assay: Selectivity ratio of Ki for sigma-1 receptor in mouse EMT6 cell membranes to Ki for sigma-2 receptor in mouse EMT6 cell membranes; format: cell-based

Row | SMILES | pKi [3] | pKi [4] | Ratio Ki [5] | further results
1 | COc1cccc2c1CCCC2CCCN1CCN(C2CCCCC2)CC1 (configuration not stated) |  |  |  | logP [1]: 5; pKi [2]: 9.55
2 | COc1cc2c(cc1OC)CN(CCCCNC(=O)c1cc(C#N)ccc1OCc1cn(CCF)nn1)CC2 | 4.85 | 7.50 | 442 | 
3 | COc1cc2c(cc1OC)CN(CCNC(=O)c1cn(-c3ccccc3OC)nn1)CC2 | 4.81 | 6.82 | 103 | 
4 | COc1cc2c(cc1OC)CN(CCCCNC(=O)c1cn(-c3cccc(OCCF)c3)nn1)CC2 | 4.75 | 7.60 | 715 | 
5 | CN1CC[C@]2(c3cccc(O)c3)CC/C(=C/c3ccccc3)[C@@H]1C2 |  |  |  | pKi [6]: 5.51; pKi [7]: 7.78; logP [1]: 3.22; Ratio Ki (Homo sapiens): 185
6 | COc1ccc(Cn2cc(-c3ccc(C(=O)NCCCCN4CCc5cc(OC)c(OC)cc5C4)cc3)nn2)cc1 | 4.90 | 7.50 | 406 | 
7 | C#CCOc1ccc(C#N)cc1C(=O)NCCCCN1CCc2cc(OC)c(OC)cc2C1 | 5.43 | 7.91 | 301 | 
8 | COc1cc2c(cc1OC)CN(CCCCNC(=O)c1cc(-n3cc(CN(C)C)nn3)ccc1OCCF)CC2 | 4.66 | 7.03 | 232 | 
9 | COc1cc2c(cc1OC)CN(CCCCNC(=O)c1cn(Cc3cccc(O)c3)nn1)CC2 | 5.09 | 7.65 | 359 | 
10 | COc1cccc(Cn2cc(-c3ccc(C(=O)NCCCCN4CCc5cc(OC)c(OC)cc5C4)cc3)nn2)c1 | 4.94 | 7.18 | 174 | 
11 | COc1cccc(Cn2cc(-c3cccc(C(=O)NCCCCN4CCc5cc(OC)c(OC)cc5C4)c3)nn2)c1 | 5.76 | 7.18 | 26 | 
12 | COc1ccccc1Cn1cc(C(=O)NCCCCN2CCc3cc(OC)c(OC)cc3C2)nn1 | 4.69 | 8.01 | 2120 | 
13 | COc1cc2c(cc1OC)CN(CCCCNC(=O)c1cn(-c3ccc(OCCF)cc3)nn1)CC2 | 4.33 | 7.66 | 2120 | 
14 | COc1ccc(Cn2cc(C(=O)NCCN3CCc4cc(OC)c(OC)cc4C3)nn2)cc1 | 4.07 | 7.03 | 906 | 
15 | COc1ccc(-n2cc(C(=O)NCCCCN3CCc4cc(OC)c(OC)cc4C3)nn2)cc1 | 4.41 | 8.26 | 7120 | pEC50 [8]: < 3.70; pEC50 [9]: < 3.70
16 | COc1cc2c(cc1OC)CN(CCCCNC(=O)c1cc(I)ccc1OCCF)CC2 |  |  |  | pKi [10]: 5.89; logP [1]: 4.61; pKi [11]: 8.97
17 | COc1cc2c(cc1OC)CN(CCCCNC(=O)c1cc(-n3cc(CN(C)C)nn3)ccc1OC)CC2 | 4.65 | 7.25 | 395 | 
18 | COc1cc2c(cc1OC)CN(CCCCNC(=O)c1cn(Cc3ccc(OCCF)cc3)nn1)CC2 | 4.67 | 7.32 | 447 | 
19 | Fc1ccc(-n2cc(CCCCN3CCC4(CC3)OCc3ccccc34)c3ccccc32)cc1 [SIRAMESINE] |  |  |  | pKi [7]: 9.92; pEC50 [8]: 5.28; logP [1]: 6.07; pEC50 [9]: 4.83
20 | COc1cc2c(cc1OC)CN(CCCCNC(=O)c1cc(-n3cc(-c4cncn4C)nn3)ccc1OC)CC2 | 5.20 | 7.68 | 307 | 
21 | COc1cc2c(cc1OC)CN(CCCCNC(=O)c1cn(Cc3ccccc3)nn1)CC2 | 5.35 | 7.91 | 361 | 

Row | SMILES | pKi [3] | pKi [4] | Ratio Ki [5] | further results
22 | COc1ccc(Cn2cc(C(=O)NCCCCN3CCc4cc(OC)c(OC)cc4C3)nn2)cc1 | 5.48 | 8.30 | 669 | 
23 | COc1cccc(Cn2cc(C(=O)NCCCCN3CCc4cc(OC)c(OC)cc4C3)nn2)c1 | 4.90 | 7.97 | 1180 | 
24 | COc1cccc(-n2cc(C(=O)NCCN3CCc4cc(OC)c(OC)cc4C3)nn2)c1 | 4.12 | 6.74 | 426 | 
25 | COc1cccc(Cn2cc(C(=O)NCCN3CCc4cc(OC)c(OC)cc4C3)nn2)c1 | 4.10 | 6.67 | 373 | 
26 | COc1cc2c(cc1OC)CN(CCCCNC(=O)c1cc(-n3cc(COCCOCCF)nn3)ccc1OC)CC2 | 4.94 | 7.18 | 174 | 
27 | COc1cc2c(cc1OC)CN(CCCCNC(=O)c1cn(-c3ccccc3OCCF)nn1)CC2 | 4.77 | 7.62 | 713 | 
28 | COc1cc2c(cc1OC)CN(CCCCNC(=O)c1cc(C)ccc1OC)CC2 |  |  |  | pKi [10]: 5.51; logP [1]: 3.55
29 | COc1ccccc1Cn1cc(-c2ccc(C(=O)NCCCCN3CCc4cc(OC)c(OC)cc4C3)cc2)nn1 | 5.07 | 7.26 | 156 | 
30 | COc1cc2c(cc1OC)CN(CCCCNC(=O)c1cn(-c3ccccc3OC)nn1)CC2 | 4.88 | 8.82 | 8740 | 
31 | COc1cc2c(cc1OC)CN(CCCCNC(=O)c1ccc(-c3cn(CCOCCOCCF)nn3)cc1)CC2 | 4.80 | 6.67 | 75 | 
32 | COc1cc2c(cc1OC)CN(CCCCNC(=O)c1cc(C)ccc1OCCF)CC2 |  |  |  | pKi [10]: 6.48; Ratio Ki (EMT6): 48; logP [1]: 3.74; pKi [11]: 8.18
33 | COc1cccc(-n2cc(C(=O)NCCCCN3CCc4cc(OC)c(OC)cc4C3)nn2)c1 | 4.69 | 8.52 | 6730 | 
34 | COc1ccc(-n2cc(C(=O)NCCN3CCc4cc(OC)c(OC)cc4C3)nn2)cc1 | < 4.00 | 6.39 | > 243 | 
35 | CN1CC[C@]2(c3cccc(O)c3)CC/C(=C/c3ccc(Cl)c(Cl)c3)[C@@H]1C2 |  |  |  | pKi [6]: 5.13; pKi [7]: 7.87; logP [1]: 4.34; Ratio Ki (Homo sapiens): 557
36 | COc1cc2c(cc1OC)CN(CCCCNC(=O)c1cn(Cc3cccc(OCCF)c3)nn1)CC2 | 4.33 | 7.21 | 744 | 
37 | COc1ccccc1Cn1cc(C(=O)NCCN2CCc3cc(OC)c(OC)cc3C2)nn1 | 4.73 | 6.81 | 118 | 
38 | COc1cc2c(cc1OC)CN(CCCCNC(=O)c1c[nH]nn1)CC2 | 4.96 | 5.99 | 10.7 | 
39 | COc1cc2c(cc1OC)CN(CCCCNC(=O)c1ccc(-c3cn(CCF)nn3)cc1)CC2 | 4.14 | 6.86 | 517 | 
40 | COc1cc2c(cc1OC)CN(CCCCNC(=O)c1cn(Cc3ccc(O)cc3)nn1)CC2 | 4.20 | 7.94 | 5480 | 
41 | COc1cc2c(cc1OC)CN(CCCCNC(=O)c1ccc(-c3cn(CCOCCF)nn3)cc1)CC2 | 4.83 | 6.86 | 107 | 
